Test results taken from publication PMC3226999 (Food chemistry, 2012).
“Also recorded” adds a separate entry of the source.

Columns and labels:
[1] = test system: purified recombinant caspase-1, −3, and −7; experiment: Preliminary survey of inhibition of purified recombinant activated caspases; type: biochemical; details: for inhibition of purified caspase-1, −3, or −7 activity: 200 μM, 100 μM, 50 μM flavonoid (Figure 4); for caspase specificity: among caspase-1, −3, −7
[2] = test system: caspase-3 and −7 activity in MDA-MB-231 cells; experiment: Caspase-Glo 3/7 luminometric assay in cells; type: cell-based, human; details: for reduction of staurosporine-induced caspase-3/−7 activity: 1 μM staurosporine plus flavonoid 200, 100, 25 μM, 24 h (Figure 3B); for caspase-3 or −7 activity in treated cells versus DMSO control: 200 μM flavonoid or 1 μM staurosporine, 24 h (Figure 3A)
Summary of the method: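 MDA-MB-231 cells were grown in high-glucose DMEM with 10% BGS at 37 °C and 5% CO2. They were seeded at 0.5 × 10^4 cells/well, then treated after 24 h with test compound and/or staurosporine for 24 h. Alternatively, medium was replaced with 200 μM compound plus 1 μM staurosporine just before assay. Caspase-3/7 activity was read by Caspase-Glo 3/7 luminescence as fold activation over DMSO-treated cells (n=3, standard error of margin, t-test).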

recombinant caspase-3 = target: T1, recombinant caspase-3 (Homo sapiens, UniProt P42574); type: biochemical
T1 sequence (P42574 29-175 limits assumed): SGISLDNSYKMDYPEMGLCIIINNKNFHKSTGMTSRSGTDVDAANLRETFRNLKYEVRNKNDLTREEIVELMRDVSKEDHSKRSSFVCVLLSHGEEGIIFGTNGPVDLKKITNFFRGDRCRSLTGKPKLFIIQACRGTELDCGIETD
T1 sequence (P42574 176-277 limits assumed): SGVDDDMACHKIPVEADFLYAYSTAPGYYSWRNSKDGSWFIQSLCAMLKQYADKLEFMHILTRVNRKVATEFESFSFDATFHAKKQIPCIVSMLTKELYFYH

Compound	inhibition of purified caspase-1, −3, or −7 activity [1]	reduction of staurosporine-induced caspase-3/−7 activity [2]	caspase-3 or −7 activity in treated cells versus DMSO control [2]	type of caspase inhibition ([1]; Lineweaver-Burk plots, caspase-1, −3, −7)	caspase specificity [1]	IC50 (recombinant caspase-3) [µM]
O=c1cc(-c2ccc(O)cc2)oc2cc(O)cc(O)c12 [Apigenin, apigenin]	did not exhibit strong dose-dependent inhibition	reduction in activity was dose dependent	decrease in caspase-3 or −7 activity			
O.Oc1cc(O)c2c(c1)O[C@H](c1ccc(O)c(O)c1)[C@@H](O)C2 [Catechin, catechin]	did not exhibit strong dose-dependent inhibition					
O=c1cc(-c2ccccc2)oc2cc(O)cc(O)c12 [Chrysin, chrysin]	did not exhibit strong dose-dependent inhibition					
O=c1c(-c2ccc(O)cc2)coc2cc(O)ccc12 [Daidzein, daidzein]	did not exhibit strong dose-dependent inhibition; also recorded: unable to inhibit caspase activity					
O=c1c(-c2ccc(O)cc2)coc2cc(O)cc(O)c12 [Genistein, genistein]	unable to inhibit caspase activity					
O=c1c(O)c(-c2ccc(O)cc2)oc2cc(O)cc(O)c12 [Kaempferol, kaempferol]	significant, dose-dependent inhibition	reduction in activity was dose dependent	decrease in caspase-3 or −7 activity			
O=c1cc(-c2ccc(O)c(O)c2)oc2cc(O)cc(O)c12 [Luteolin, luteolin]	significant, dose-dependent inhibition	reduction in activity was dose dependent	decrease in caspase-3 or −7 activity			
O=c1c(O)c(-c2cc(O)c(O)c(O)c2)oc2cc(O)cc(O)c12 [Myricetin, myricetin]	significant, dose-dependent inhibition; also recorded: one of the more potent inhibitors	able to reduce the staurosporine-induced activity		competitive	specificity for caspase-1	25
O=C1C[C@@H](c2ccc(O)cc2)Oc2cc(O)cc(O)c21 [Narigenin, naringenin]	did not exhibit strong dose-dependent inhibition					
O=c1c(O)c(-c2ccc(O)c(O)c2)oc2cc(O)cc(O)c12 [Quercetin, quercetin]	significant, dose-dependent inhibition	able to reduce the staurosporine-induced activity	increase caspase-3 or −7 activity only slightly		specificity for caspase-3	
CN[C@@H]1C[C@H]2O[C@@](C)([C@@H]1OC)n1c3ccccc3c3c4c(c5c6ccccc6n2c5c31)C(=O)NC4 [Staurosporine, staurosporine, reference compound]			very strong caspase-3 or −7 activation			
